Source: ChEMBL document CHEMBL3576822 (J Med Chem, 2015)
Calls of active or inactive are those of the source. No cut-off for these calls is given here. Non-standard residues stand in square brackets, D forms with d. Residues, ends and D or L forms follow the SMILES beside them. ξ: configuration not given here. ξDap = NCC(N)C(=O)O

How the values were obtained:
[1] = molecular target: T1, Neuropeptide Y receptor type 2 (Homo sapiens, UniProt P49146); assay: Agonist activity at human neuropeptide Y Y2 receptor expressed in COS-7 cells cotransfected with chimeric Gi/q protein assessed as inositol phosphate accumulation after 2 hrs by anion exchange chromatography; type: functional, cell-based
T1 sequence (P49146 whole entry): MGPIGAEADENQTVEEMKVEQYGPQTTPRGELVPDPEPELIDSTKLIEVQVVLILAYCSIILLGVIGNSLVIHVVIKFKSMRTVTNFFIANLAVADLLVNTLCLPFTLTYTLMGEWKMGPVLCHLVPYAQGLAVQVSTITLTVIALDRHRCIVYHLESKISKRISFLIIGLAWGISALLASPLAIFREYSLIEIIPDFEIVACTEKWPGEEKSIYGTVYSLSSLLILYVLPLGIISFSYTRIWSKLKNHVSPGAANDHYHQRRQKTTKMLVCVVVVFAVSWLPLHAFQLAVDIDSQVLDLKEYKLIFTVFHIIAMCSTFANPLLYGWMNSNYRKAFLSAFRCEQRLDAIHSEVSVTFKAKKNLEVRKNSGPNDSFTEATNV
Summary of the method: (§1)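 Inositol phosphate turnover in COS-7 cells stably co-expressing human Y2 receptor and chimeric Gi/q protein; concentration-response curves, responses as % of maximum Y2 activity; SEM over two biological replicates.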

[2] = molecular target: T2, Growth hormone secretagogue receptor type 1 (Homo sapiens, UniProt Q92847); assay: Inverse agonist activity at human GHSR1a receptor expressed in COS-7 cells assessed as inositol phosphate accumulation after 2 hrs by anion exchange chromatography relative to control; type: functional, cell-based
[3] = molecular target: Neuropeptide Y receptor type 4 (Homo sapiens) (UniProt P50391); assay: Agonist activity at human neuropeptide Y Y4 receptor expressed in COS-7 cells cotransfected with chimeric Gi/q protein assessed as inositol phosphate accumulation at 1 uM after 2 hrs by anion exchange chromatography; type: functional, cell-based
Summary of the method: (§2)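 COS-7 cells stably co-expressing the corresponding human Y receptor plus a chimeric Gi/q protein; single high concentration tested in inositol phosphate accumulation; response as % of NPY response at each receptor; SEM over two biological replicates.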

[4] = molecular target: T2, Growth hormone secretagogue receptor type 1; assay: Inverse agonist activity at human GHSR1a receptor expressed in COS-7 cells assessed as inositol phosphate accumulation after 2 hrs by anion exchange chromatography; type: functional, cell-based
[5] = molecular target: T3, Neuropeptide Y receptor type 5 (Homo sapiens) (UniProt Q15761); assay: Agonist activity at human neuropeptide Y Y5 receptor expressed in COS-7 cells cotransfected with chimeric Gi/q protein assessed as inositol phosphate accumulation at 1 uM after 2 hrs by anion exchange chromatography; type: functional, cell-based; summary of the method: as §2
T3 sequence (whole entry): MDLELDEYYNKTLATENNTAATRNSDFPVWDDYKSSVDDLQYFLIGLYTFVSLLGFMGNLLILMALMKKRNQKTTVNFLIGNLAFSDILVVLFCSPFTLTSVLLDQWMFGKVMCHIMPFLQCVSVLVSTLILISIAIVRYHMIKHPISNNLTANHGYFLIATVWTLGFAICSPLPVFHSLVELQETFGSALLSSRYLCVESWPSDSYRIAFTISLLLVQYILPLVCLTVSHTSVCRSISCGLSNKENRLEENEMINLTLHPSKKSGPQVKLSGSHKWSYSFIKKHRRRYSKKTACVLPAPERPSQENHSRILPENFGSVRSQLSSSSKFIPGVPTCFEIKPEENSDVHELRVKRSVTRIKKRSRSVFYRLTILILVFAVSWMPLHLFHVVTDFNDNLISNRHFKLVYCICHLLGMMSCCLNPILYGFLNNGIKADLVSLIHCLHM

[6] = molecular target: T4, Neuropeptide Y receptor type 1 (Homo sapiens) (UniProt P25929); assay: Agonist activity at human neuropeptide Y Y1 receptor expressed in COS-7 cells cotransfected with chimeric Gi/q protein assessed as inositol phosphate accumulation at 1 uM after 2 hrs by anion exchange chromatography; type: functional, cell-based; summary of the method: as §2
T4 sequence (whole entry): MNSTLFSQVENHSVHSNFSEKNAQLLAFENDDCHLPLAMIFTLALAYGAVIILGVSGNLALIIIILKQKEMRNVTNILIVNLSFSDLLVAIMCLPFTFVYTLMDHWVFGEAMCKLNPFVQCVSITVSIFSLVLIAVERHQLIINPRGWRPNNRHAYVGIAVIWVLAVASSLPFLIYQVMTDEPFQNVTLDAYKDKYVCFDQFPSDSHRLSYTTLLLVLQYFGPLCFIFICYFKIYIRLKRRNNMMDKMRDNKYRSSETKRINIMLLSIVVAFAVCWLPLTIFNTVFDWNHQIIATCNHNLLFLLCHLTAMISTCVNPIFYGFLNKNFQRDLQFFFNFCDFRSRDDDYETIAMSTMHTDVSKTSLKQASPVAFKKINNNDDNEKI

[7] = molecular target: T1, Neuropeptide Y receptor type 2; assay: Displacement of [125I]PYY from human neuropeptide Y Y2 receptor expressed in HEK293 cells cotransfected with eYFP fusion protein after 2 hrs by competitive receptor binding assay; type: cell-based
Summary of the method: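 Competitive binding against 125I-PYY in HEK-293 cells stably expressing human Y2 receptor; concentration-response curves.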

[8] = molecular target: T2, Growth hormone secretagogue receptor type 1; assay: Displacement of [125I]ghrelin from human eYFP-fused ghrelin receptor expressed in COS7 cells after 75 mins by competitive receptor binding assay; type: cell-based, COS-7
[9] = molecular target: T5, Neuropeptide Y receptor type 2 (Homo sapiens) (UniProt P49146); assay: Agonist activity at human neuropeptide Y Y2 receptor expressed in COS-7 cells cotransfected with chimeric Gi/q protein assessed as inositol phosphate accumulation after 2 hrs by anion exchange chromatography relative to control; type: functional, cell-based; summary of the method: as §1
T5 sequence (whole entry): T1 sequence (P49146 whole entry)

Mus musculus [10] = assay: Decrease in food intake in diet-induced obese C57BL/6JRj mouse at 0.25 nM/h, sc administered via osmotic minipumps daily for 14 days; type: functional, organism-based
Mus musculus [11] = assay: Effect on body weight in diet-induced obese C57BL/6JRj mouse at 50 to 250 nM/kg, ip; type: functional, organism-based
Summary of the method: (§3)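 Freely fed diet-induced obese mice, saline control group; single acute dose, SC at 500 nM/kg or IP at 50, 100 or 250 nM/kg; cumulative food intake and body weight recorded.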

Mus musculus [12] = assay: Effect on body weight in diet-induced obese C57BL/6JRj mouse at 500 nM/kg, sc; type: functional, organism-based; summary of the method: as §3
Mus musculus [13] = assay: Effect on food intake in diet-induced obese C57BL/6JRj mouse at 50 to 250 nM/kg, ip; type: functional, organism-based; summary of the method: as §3
Mus musculus [14] = assay: Effect on food intake in diet-induced obese C57BL/6JRj mouse at 500 nM/kg, sc; type: functional, organism-based; summary of the method: as §3

Sequence of Neuropeptide Y receptor type 4 (Homo sapiens) (P50391 whole entry): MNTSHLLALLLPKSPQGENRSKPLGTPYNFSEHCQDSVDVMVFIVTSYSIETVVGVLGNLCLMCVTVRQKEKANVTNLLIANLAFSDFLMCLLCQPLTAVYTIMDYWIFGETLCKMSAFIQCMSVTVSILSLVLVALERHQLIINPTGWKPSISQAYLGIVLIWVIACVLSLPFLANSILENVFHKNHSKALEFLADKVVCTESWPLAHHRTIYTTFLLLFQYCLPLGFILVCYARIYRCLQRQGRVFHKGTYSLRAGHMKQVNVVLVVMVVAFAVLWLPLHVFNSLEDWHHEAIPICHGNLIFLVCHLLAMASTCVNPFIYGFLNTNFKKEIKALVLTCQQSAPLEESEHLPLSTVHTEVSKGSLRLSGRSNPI
T2 sequence (Q92847 whole entry): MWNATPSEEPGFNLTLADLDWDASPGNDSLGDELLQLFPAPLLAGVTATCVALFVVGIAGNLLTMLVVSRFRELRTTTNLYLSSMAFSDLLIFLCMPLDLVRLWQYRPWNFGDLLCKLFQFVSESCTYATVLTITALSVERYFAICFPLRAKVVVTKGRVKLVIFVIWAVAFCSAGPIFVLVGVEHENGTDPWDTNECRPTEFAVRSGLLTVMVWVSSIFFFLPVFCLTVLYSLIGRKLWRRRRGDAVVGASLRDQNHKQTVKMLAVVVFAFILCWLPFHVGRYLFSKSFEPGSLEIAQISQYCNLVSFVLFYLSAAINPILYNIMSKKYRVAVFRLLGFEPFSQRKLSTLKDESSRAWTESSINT

| SMILES | EC50 [1] [nM] | Efficacy [2] [%] | Efficacy [3] [%] | EC50 [4] [nM] | Efficacy [5] [%] | Efficacy [6] [%] | Efficacy [9] [%] | also measured |
| --- | --- | --- | --- | --- | --- | --- | --- | --- |
| CC(=O)N[C@@H](CCCCNC(=O)CCCCCNC(=O)[C@H](CCC(N)=O)NC(=O)[C@H](CC(C)C)NC(=O)[C@@H](Cc1c[nH]c2ccccc12)NC(=O)[C@H](Cc1ccccc1)NC(=O)[C@@H](Cc1cccc2ccccc12)NC(=O)[C@@H](N)CCCCN)C(=O)N[C@@H](CC(C)C)C(=O)N[C@@H](CCCNC(=N)N)C(=O)N[C@@H](Cc1cnc[nH]1)C(=O)N[C@@H](Cc1ccc(O)cc1)C(=O)N[C@@H](CC(C)C)C(=O)N[C@@H](CC(N)=O)C(=O)N[C@@H](CC(C)C)C(=O)N[C@@H](CC(C)C)C(=O)N[C@H](C(=O)N[C@@H](CCCNC(=N)N)C(=O)N[C@@H](CCC(N)=O)C(=O)N[C@@H](CCCNC(=N)N)C(=O)N[C@@H](Cc1ccc(O)cc1)C(N)=O)[C@@H](C)O | 3.9 | 85 | 35 | 88.3 | > 56 | > 66 | 84 | IC50 [7]: 9 nM; IC50 [8]: 78.2 nM |
| CC(=O)N[C@@H](CCCCN)C(=O)N[C@@H](CC(C)C)C(=O)N[C@@H](CCCNC(=N)N)C(=O)N[C@@H](Cc1cnc[nH]1)C(=O)N[C@@H](Cc1ccc(O)cc1)C(=O)N[C@@H](CC(C)C)C(=O)N[C@@H](CC(N)=O)C(=O)N[C@@H](CC(C)C)C(=O)N[C@@H](CC(C)C)C(=O)N[C@H](C(=O)N[C@@H](CCCNC(=N)N)C(=O)N[C@@H](CCC(N)=O)C(=O)N[C@@H](CCCNC(=N)N)C(=O)N[C@@H](Cc1ccc(O)cc1)C(N)=O)[C@@H](C)O (Ac-KLRHYLNLLTRQRY-NH2) | 0.5 | – | – | > 1000 | – | – | 68 | – |
| CC(=O)NC(CN)C(=O)N[C@@H](CC(C)C)C(=O)N[C@@H](CCCNC(=N)N)C(=O)N[C@@H](Cc1cnc[nH]1)C(=O)N[C@@H](Cc1ccc(O)cc1)C(=O)N[C@@H](CC(C)C)C(=O)N[C@@H](CC(N)=O)C(=O)N[C@@H](CC(C)C)C(=O)N[C@@H](CC(C)C)C(=O)N[C@H](C(=O)N[C@@H](CCCNC(=N)N)C(=O)N[C@@H](CCC(N)=O)C(=O)N[C@@H](CCCNC(=N)N)C(=O)N[C@@H](Cc1ccc(O)cc1)C(N)=O)[C@@H](C)O (some centres not stated) (Ac-[ξDap]LRHYLNLLTRQRY-NH2) | 0.4 | – | – | – | – | – | 77 | – |
| CC(=O)N[C@@H](CC(C)C)C(=O)N[C@@H](CCCNC(=N)N)C(=O)N[C@@H](Cc1cnc[nH]1)C(=O)N[C@@H](Cc1ccc(O)cc1)C(=O)N[C@@H](CC(C)C)C(=O)N[C@@H](CC(N)=O)C(=O)N[C@@H](CC(C)C)C(=O)N[C@@H](CC(C)C)C(=O)N[C@H](C(=O)N[C@@H](CCCNC(=N)N)C(=O)N[C@@H](CCC(N)=O)C(=O)N[C@@H](CCCNC(=N)N)C(=O)N[C@@H](Cc1ccc(O)cc1)C(N)=O)[C@@H](C)O (Ac-LRHYLNLLTRQRY-NH2) | – | – | – | – | – | – | – | inhibition (Mus musculus [10]): inactive; Activity (Mus musculus [11]): inactive; Activity (Mus musculus [12]): inactive; Activity (Mus musculus [13]): inactive; Activity (Mus musculus [14]): inactive |
| CC(=O)N[C@@H](CNC(=O)CCC(=O)N[C@@H](CCCCN)C(=O)N[C@@H](CCCCN)C(=O)N[C@H](Cc1cccc2ccccc12)C(=O)N[C@@H](Cc1ccccc1)C(=O)N[C@H](Cc1c[nH]c2ccccc12)C(=O)N[C@@H](CC(C)C)C(=O)N[C@@H](CC(C)C)C(N)=O)C(=O)N[C@@H](CC(C)C)C(=O)N[C@@H](CCCNC(=N)N)C(=O)N[C@@H](Cc1cnc[nH]1)C(=O)N[C@@H](Cc1ccc(O)cc1)C(=O)N[C@@H](CC(C)C)C(=O)N[C@@H](CC(N)=O)C(=O)N[C@@H](CC(C)C)C(=O)N[C@@H](CC(C)C)C(=O)N[C@H](C(=O)N[C@@H](CCCNC(=N)N)C(=O)N[C@@H](CCC(N)=O)C(=O)N[C@@H](CCCNC(=N)N)C(=O)N[C@@H](Cc1ccc(O)cc1)C(N)=O)[C@@H](C)O | – | – | – | – | – | – | – | EC50 ([1]; cos-7): 2 nM; EC50 ([4]; cos-7): 110 nM; IC50 ([7]; hek293): 9.7 nM; IC50 ([8]; cos-7): 70.4 nM |
| CC(=O)N[C@@H](CCCCNC(=O)CCNC(=O)[C@H](CCC(N)=O)NC(=O)[C@H](CC(C)C)NC(=O)[C@@H](Cc1c[nH]c2ccccc12)NC(=O)[C@H](Cc1ccccc1)NC(=O)[C@@H](Cc1cccc2ccccc12)NC(=O)[C@@H](N)CCCCN)C(=O)N[C@@H](CC(C)C)C(=O)N[C@@H](CCCNC(=N)N)C(=O)N[C@@H](Cc1cnc[nH]1)C(=O)N[C@@H](Cc1ccc(O)cc1)C(=O)N[C@@H](CC(C)C)C(=O)N[C@@H](CC(N)=O)C(=O)N[C@@H](CC(C)C)C(=O)N[C@@H](CC(C)C)C(=O)N[C@H](C(=O)N[C@@H](CCCNC(=N)N)C(=O)N[C@@H](CCC(N)=O)C(=O)N[C@@H](CCCNC(=N)N)C(=O)N[C@@H](Cc1ccc(O)cc1)C(N)=O)[C@@H](C)O | 1.7 | 88 | 46 | 99.9 | > 56 | > 66 | 86 | IC50 [7]: 14.7 nM; IC50 [8]: 126 nM |
| CC(=O)NC(CNC(=O)CCC(=O)N[C@@H](CCCCN)C(=O)N[C@@H](CCCCN)C(=O)N[C@@H](Cc1cccc2ccccc12)C(=O)N[C@@H](Cc1ccccc1)C(=O)N[C@H](Cc1c[nH]c2ccccc12)C(=O)N[C@@H](CC(C)C)C(=O)N[C@@H](CC(C)C)C(N)=O)C(=O)N[C@@H](CC(C)C)C(=O)N[C@@H](CCCNC(=N)N)C(=O)N[C@@H](Cc1cnc[nH]1)C(=O)N[C@@H](Cc1ccc(O)cc1)C(=O)N[C@@H](CC(C)C)C(=O)N[C@@H](CC(N)=O)C(=O)N[C@@H](CC(C)C)C(=O)N[C@@H](CC(C)C)C(=O)N[C@H](C(=O)N[C@@H](CCCNC(=N)N)C(=O)N[C@@H](CCC(N)=O)C(=O)N[C@@H](CCCNC(=N)N)C(=O)N[C@@H](Cc1ccc(O)cc1)C(N)=O)[C@@H](C)O (some centres not stated) | – | 78 | < 25 | – | 33 | < 25 | 82 | – |
